Test results from ChEMBL document CHEMBL4152233, “Design, synthesis and anthelmintic activity of 7-keto-sempervirol analogues” (Eur J Med Chem, 2018).
Calls of active or inactive are those of the source.

Columns and labels:
Schistosoma mansoni [1] = experiment: Antischistosomal activity against schistosomula of Schistosoma mansoni assessed as effect on parasite phenotype by throughput high content image analysis; format: functional, organism-based
In short: (§1)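 Puerto Rican (NMRI) strain cercariae were mechanically transformed to schistosomula. About 120 larvae were co-cultured with compound for 72 hr at 37 °C, 5% CO2, at 0.625% DMSO final. Controls were DMSO and auranofin. Motility and phenotype were scored by automated image analysis, with a hit threshold of ≤-0.15 (phenotype) and ≤-0.35 (motility) in ≥70% of larvae. Runs were in duplicate, and IC50 was estimated from dose-response curves.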

Schistosoma mansoni [2] = experiment: Antischistosomal activity against schistosomula of Schistosoma mansoni assessed as effect on parasite motility by throughput high content image analysis; format: functional, organism-based; in short: as §1
[3] = Cytotoxicity against human HepG2 cells after 24 hrs by MTT assay; format: cell-based
In short: (§2)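 Cells were grown to about 80% confluence (HepG2 in BME, MDBK in EMEM, each with 10% FBS). They were seeded at 2.5 x10^4 per well and rested 24 hr, then exposed 24 hr to compound at 100–0.01 µM (1.25% DMSO). Controls were DMSO and 1% Triton X-100. Viability was read by MTT, and CC50 came from dose-response curves run in triplicate.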

[4] = Cytotoxicity against MDBK cells after 24 hrs by MTT assay; format: cell-based, Bos taurus; conditions: cattle; in short: as §2
Schistosoma mansoni [5] = experiment: Antischistosomal activity against adult stage of Schistosoma mansoni assessed as effect on parasite motility after 72 hrs by microscopic method; format: functional, organism-based
In short: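 Mice were infected percutaneously with 200 cercariae, and adults were recovered by portal perfusion at seven weeks. Three worm pairs per well in modified DMEM with 10% FCS were given compound at 50, 25, 12.5 and 6.25 µM final (0.3% DMSO) for 72 hr at 37 °C, 5% CO2. Controls were DMSO and auranofin. Worms were scored manually by microscopy at 24, 48 and 72 hr. Experiments were run in duplicate.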

Schistosoma mansoni [6] = experiment: Antischistosomal activity against schistosomula of Schistosoma mansoni at 25 uM by throughput high content image analysis; format: functional, organism-based; in short: as §1
[7] = Selectivity index, ratio of IC50 for human HepG2 cells to IC50 for antischistosomal activity against schistosomula of Schistosoma mansoni assessed as effect on parasite phenotype; format: toxicity; conditions: read-out: Ratio IC50
In short: (§3)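 Selectivity index was calculated as the CC50 from the HepG2 or MDBK MTT assay divided by the schistosomula phenotype or motility IC50 from the 72 hr image-based screen.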

[8] = Selectivity index, ratio of IC50 for human HepG2 cells to IC50 for antischistosomal activity against schistosomula of Schistosoma mansoni assessed as effect on parasite motility; format: toxicity; conditions: read-out: Ratio IC50; in short: as §3
[9] = Selectivity index, ratio of IC50 for MDBK cells to IC50 for antischistosomal activity against schistosomula of Schistosoma mansoni assessed as effect on parasite phenotype; format: toxicity; conditions: cattle, read-out: Ratio IC50; in short: as §3
[10] = Selectivity index, ratio of IC50 for MDBK cells to IC50 for antischistosomal activity against schistosomula of Schistosoma mansoni assessed as effect on parasite motility; format: toxicity; conditions: cattle, read-out: Ratio IC50; in short: as §3
Fasciola hepatica [11] = experiment: Antifasciola activity against newly excysted juveline stage of Fasciola hepatica Italian assessed as effect on parasite phenotype after 72 hrs; format: functional, organism-based
In short: (§4)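 NEJs came from Italian-strain metacercariae, excysted either by pepsin/HCl or by needle rupture, then 1 hr in sodium tauroglycocholate. They were plated at 25 per well in RPMI-1640 with 1% FCS. Screening was at 25 and 12.5 µM, then titration from 10 to 0.625 µM (0.16% DMSO). Controls were DMSO and 10 µM triclabendazole. Motility and phenotype were scored at 72 hr, with IC50 from dose-response curves.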

Fasciola hepatica [12] = experiment: Antifasciola activity against newly excysted juveline stage of Fasciola hepatica Italian assessed as effect on parasite motility after 72 hrs; format: functional, organism-based; in short: as §4
[13] = Selectivity index, ratio of IC50 for human HepG2 cells to IC50 for newly excysted juveline stage of Fasciola hepatica Italian assessed as effect on parasite phenotype; format: toxicity; conditions: read-out: Ratio IC50
In short: (§5)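 Selectivity index was calculated as the CC50 from the HepG2 or MDBK MTT assay divided by the F. hepatica NEJ phenotype or motility IC50 from the 72 hr manual scoring assay.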

[14] = Selectivity index, ratio of IC50 for human HepG2 cells to IC50 for newly excysted juveline stage of Fasciola hepatica Italian assessed as effect on parasite motility; format: toxicity; conditions: read-out: Ratio IC50; in short: as §5
[15] = Selectivity index, ratio of IC50 for MDBK cells to IC50 for newly excysted juveline stage of Fasciola hepatica Italian assessed as effect on parasite phenotype; format: toxicity; conditions: cattle, read-out: Ratio IC50; in short: as §5
[16] = Selectivity index, ratio of IC50 for MDBK cells to IC50 for newly excysted juveline stage of Fasciola hepatica Italian assessed as effect on parasite motility; format: toxicity; conditions: cattle, read-out: Ratio IC50; in short: as §5

Compound	IC50 (Schistosoma mansoni [1]) [µM]	IC50 (Schistosoma mansoni [2]) [µM]	CC50 at 24 h [3] [µM]	CC50 at 24 h [4] [µM]	other results
COc1ccc2c(c1)C(=O)C[C@H]1C(C)(C)CCC[C@]21C (relative stereo)	28.6	17.6	> 100	> 100	–
CC1=C(C(=O)Cc2ccc(C(C)C)cc2)C(C)(C)CCC1	25.4	18.2	71.7	> 100	IC50 (Schistosoma mansoni [5]): > 50 µM; Activity (Schistosoma mansoni [6]): Active; selectivity ratio [7]: 2.8; selectivity ratio [8]: 3.9
COc1ccc2c(c1)C(=O)C(=O)[C@@H]1C(C)(C)CCC[C@]21C (relative stereo)	22.9	6.4	84.9	> 100	IC50 (Schistosoma mansoni [5]): > 50 µM; Activity (Schistosoma mansoni [6]): Active; selectivity ratio [7]: 3.7; selectivity ratio [8]: 13.2
COc1cc(CC(=O)C2=C(C)CCCC2(C)C)cc(OC)c1OC	43.7	27.2	> 100	> 100	–
COc1ccc(CC/C=C(\C)CCC=C(C)C)cc1	39.4	40.1	> 100	> 100	–
CC(C)c1cc2c(cc1O)C(=O)C[C@H]1C(C)(C)CCC[C@]21C	21.9	26.2	80	63.8	selectivity ratio [7]: 3.7; selectivity ratio [8]: 3.1; selectivity ratio [9]: 2.9; selectivity ratio [10]: 2.4; IC50 (Fasciola hepatica [11]): 16.8 µM; IC50 (Fasciola hepatica [12]): 13.1 µM; selectivity ratio [13]: 4.8; selectivity ratio [14]: 6.1; selectivity ratio [15]: 3.8; selectivity ratio [16]: 4.9
COc1cccc(CC(=O)C2=C(C)CCCC2(C)C)c1	41.4	28.1	> 100	> 100	–
CC1(C)CCC[C@]2(C)c3ccc(O)cc3C(=O)C[C@@H]12 (relative stereo)	28	21.9	65.1	> 100	selectivity ratio [7]: 2.3; selectivity ratio [8]: 3
COc1ccc2c(c1)CC[C@H]1C(C)(C)CCC[C@]21C (relative stereo)	43.4	27.9	89	> 100	selectivity ratio [7]: 2.1; selectivity ratio [8]: 3.3
CC(C)=CCC/C(C)=C/CCc1ccccc1	43.8	43.8	> 100	> 100	–
COc1cccc(CC(O)C2=C(C)CCCC2(C)C)c1 (stereo unspecified)	39.9	23.5	> 100	> 100	–
COc1cc(CC(O)C2=C(C)CCCC2(C)C)cc(OC)c1OC (stereo unspecified)	43.8	43.6	> 100	> 100	–
COc1ccc(CC(=O)C2=C(C)CCCC2(C)C)cc1	25.3	19.1	> 100	91.1	IC50 (Schistosoma mansoni [5]): > 50 µM; Activity (Schistosoma mansoni [6]): Active; selectivity ratio [9]: 3.6; selectivity ratio [10]: 4.8
COc1ccc(CC(O)C2=C(C)CCCC2(C)C)cc1 (stereo unspecified)	42.5	26.4	> 100	> 100	–
CC1(C)CCC[C@]2(C)c3ccccc3C(=O)C(=O)[C@H]12 (relative stereo)	25	13	> 100	> 100	IC50 (Schistosoma mansoni [5]): > 50 µM; Activity (Schistosoma mansoni [6]): Active
CC1=C(C(O)Cc2ccc(C(C)(C)C)cc2)C(C)(C)CCC1 (stereo unspecified)	40.2	25.6	> 100	> 100	–
COc1ccc2c(c1)[C@@]1(C)CCCC(C)(C)[C@@H]1CC2 (relative stereo)	44.1	26.6	> 100	> 100	–
CC1=C(C(O)Cc2ccccc2)C(C)(C)CCC1 (stereo unspecified)	43.6	21.5	> 100	> 100	–
COc1ccc2c(c1)[C@@]1(C)CCCC(C)(C)[C@H]1C(=O)C2=O (relative stereo)	43.7	26.5	> 100	> 100	–
CC1=C(C(=O)Cc2ccccc2)C(C)(C)CCC1	43.8	26	> 100	> 100	–
COc1cccc(CC/C=C(\C)CCC=C(C)C)c1	43.9	27.1	> 100	> 100	–
CC1=C(C(O)Cc2ccc(C(C)C)cc2)C(C)(C)CCC1 (stereo unspecified)	39.9	27.3	> 100	> 100	–
CC1=C(C(=O)Cc2ccc(C(C)(C)C)cc2)C(C)(C)CCC1	28	18.9	> 100	> 100	–
CC1(C)CCC[C@]2(C)c3ccccc3C(=O)C[C@@H]12 (relative stereo)	39.5	14.7	84.2	> 100	selectivity ratio [7]: 2.1; selectivity ratio [8]: 5.7
